Measurements collected from several papers.
Each line is one published result; the experiments were not run side by side.
Target: Tyrosine-protein kinase receptor TYRO3 (TYRO3, Homo sapiens, UniProt Q06418)
One construct used (Q06418 41-890): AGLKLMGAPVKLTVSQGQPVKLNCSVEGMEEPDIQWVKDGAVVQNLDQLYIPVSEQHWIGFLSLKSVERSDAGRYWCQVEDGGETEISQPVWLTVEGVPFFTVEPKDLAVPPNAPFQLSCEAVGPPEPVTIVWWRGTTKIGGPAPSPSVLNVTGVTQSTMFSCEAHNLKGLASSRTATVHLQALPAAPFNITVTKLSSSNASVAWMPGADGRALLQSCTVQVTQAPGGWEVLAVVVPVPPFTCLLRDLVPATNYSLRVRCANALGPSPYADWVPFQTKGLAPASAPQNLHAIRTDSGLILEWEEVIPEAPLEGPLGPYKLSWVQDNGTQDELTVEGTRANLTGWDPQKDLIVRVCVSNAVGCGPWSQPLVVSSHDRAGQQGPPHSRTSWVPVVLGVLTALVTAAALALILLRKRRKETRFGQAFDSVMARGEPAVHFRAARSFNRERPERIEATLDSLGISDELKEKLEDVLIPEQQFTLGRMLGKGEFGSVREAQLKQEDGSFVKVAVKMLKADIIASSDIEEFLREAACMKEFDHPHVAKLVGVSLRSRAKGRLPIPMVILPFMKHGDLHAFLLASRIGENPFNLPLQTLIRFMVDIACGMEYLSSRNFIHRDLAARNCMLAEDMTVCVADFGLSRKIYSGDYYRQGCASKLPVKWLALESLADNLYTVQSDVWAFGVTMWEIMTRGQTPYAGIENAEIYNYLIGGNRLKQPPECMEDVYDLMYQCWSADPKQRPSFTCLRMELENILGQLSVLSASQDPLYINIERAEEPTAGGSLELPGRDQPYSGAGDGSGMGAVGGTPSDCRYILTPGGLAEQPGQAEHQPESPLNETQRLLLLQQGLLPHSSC

CNC(=O)[C@@H]1CC[C@@H](n2c(-c3ccc4cnccc4c3)nc3ccc(C(=O)NCc4cccc(C(N)=O)c4)cc32)C1 — remaining binding (binding; competition with immobilised ligand; 1 µM): 100%
C[C@@H]1CCN(c2nccc(-c3cnn4ncccc34)n2)C1 — remaining binding (binding; 1 µM): 100%
C[C@@H](c1ccc(-n2cnc3c(N)ncnc32)cc1)N1CCc2nn(C)c(Cc3ccccc3)c2C1=O — remaining binding (binding; competition with immobilised ligand; 0.1 µM): 100%
O=C(c1ccc(Nc2nccc(-c3cc4ccccc4s3)n2)cc1)N1CCC(N2CCCC2)CC1 — remaining binding (binding; competition with immobilised ligand; 1 µM): 95%
O=C(Nc1c[nH]nc1C(=O)NC1CCNCC1)c1cc(F)cc(F)c1 — remaining binding (binding; competition with immobilised ligand; 1 µM): 100%
N[C@@H]1CCN(c2nccc(-c3cnn4ncccc34)n2)C1 — remaining binding (binding; 1 µM): 100%
COc1cnc(Nc2cccc(S(N)(=O)=O)c2)nc1N1CCN(c2ccccc2)C(=O)C1 — remaining binding (binding; competition with immobilised ligand; 1 µM): 100%
CN(C)c1ncc(F)c(-c2cnn3ncccc23)n1 — remaining binding (binding; 1 µM): 75%
CNC(=O)c1ccc(Nc2ncc(C(F)(F)F)c(NCc3nccnc3N(C)S(C)(=O)=O)n2)cc1 — remaining binding (cell-free assay; competition with immobilised ligand; 0.1 µM): 100%
CN(c1nccc(-c2cnn3ncccc23)n1)C1CC1 — remaining binding (binding; 1 µM): 83%
COc1ccc2c(c1)O[C@@H](c1ccc(OC)c(OC)c1)C[C@H]2NC(=O)C1(c2ccc3c(c2)OC(F)(F)O3)CC1 — remaining binding (cell-free assay; competition with immobilised ligand; 1 µM): 97%
c1cncc(-c2cccc(Nc3nccc(NC4CCCCC4)n3)c2)c1 — remaining binding (binding; competition with immobilised ligand; 10 µM): 9.3%
NS(=O)(=O)c1cc(NC(=O)C2(c3ccccc3Cl)CC2)ccc1Oc1cccc(Cl)c1 — remaining binding (cell-free assay; competition with immobilised ligand; 1 µM): 100%
COc1ncc2cc3ccccc3nc2c1C#N — remaining binding (cell-free assay; competition with immobilised ligand; 5 µM): 96%
Nc1c(C(=O)NCc2ccc(C(=O)NCCCC3CCCCC3)cc2)cnn1-c1ccccc1 — remaining binding (cell-free assay; competition with immobilised ligand; 0.1 µM): 100%
O=C(NCCCN1CCOCC1)c1ccc(Nc2ncc(Cl)c(-c3ccc(Cl)s3)n2)cc1 — remaining binding (binding; competition with immobilised ligand; 1 µM): 94%
O=c1nc(-c2ccccn2)sc2ccccc12 — remaining binding (cell-free assay; competition with immobilised ligand; 1 µM): 80%
Cc1cnn2ncc(-c3ccnc(N(C)C)n3)c2c1 — remaining binding (binding; 1 µM): 100%
C[C@@H](c1cccc(C#N)c1)n1cc(Cl)cc(C(N)=O)c1=N — remaining binding (cell-free assay; competition with immobilised ligand; 1 µM): 68%
F[C@@H]1CCN(c2nccc(-c3cnn4ncccc34)n2)C1 — remaining binding (binding; 1 µM): 89%
CS(=O)(=O)NCC[C@H](NC(=O)c1cncc2c1cnn2-c1ccc(F)cc1)c1ccnc(S(C)(=O)=O)c1 — remaining binding (cell-free assay; competition with immobilised ligand; 1 µM): 94%
Cc1cnc(Nc2ccc(C(=O)N3CCC(N4CCCC4)CC3)cc2)nc1-c1cc2ccccc2s1 — remaining binding (binding; competition with immobilised ligand; 1 µM): 58%
